What was measured:
Plasmodium falciparum [1] = experiment: Antiplasmodial activity against chloroquine-sensitive Plasmodium falciparum 3D7 infected in human O positive erythrocytes after 48 hrs by SYBR green-I based fluorescence assay; format: functional, organism-based; details: 3D7, 48 h
In short: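 3D7 was cultured at 37 °C, 5% CO₂, in O+ human erythrocytes at 5% hematocrit, in RPMI 1640 with 2% human serum, 0.2% NaHCO₃, 0.5% Albumax II, hypoxanthine and gentamicin. Cultures were sorbitol-synchronized (mostly late rings/early trophozoites). Drugs from DMSO stocks were serially diluted in triplicate wells (final DMSO ≤0.001%) and incubated 48 h. Read-out was SYBR Green I in lysis buffer, 1 h dark RT, ex 485/em 530 nm. EC₅₀ was taken as 50% fluorescence reduction, as the mean of triplicate experiments.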

Plasmodium falciparum [2] = experiment: Ratio of chloroquine IC50 to Compound IC50 for chloroquine-sensitive Plasmodium falciparum 3D7; format: functional
[3] = Plasma protein binding in human; format: ADME, organism-based
Mus musculus = experiment: Toxicity in Plasmodium berghei NK65 infected in Swiss mouse assessed as mouse mortality at 50 mg/kg, ip administered 2 hrs postinfection daily for 4 days measured on day 5; format: organism-based; parameters: dose 50 mg/kg, route intraperitoneal; details: in vivo
In short: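 Swiss male mice (20 ± 2 g) were infected on day 0 with 10⁷ parasitized cells and kept in groups of five. Compound was given i.p. at 50 mg/kg/day, starting 2 h after infection on day 0 and continuing through day 3. Untreated (blank) and chloroquine (5 mg/kg/day) groups served as controls.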

[4] = Intestinal absorption in human; format: ADME, organism-based; details: in vivo, read-out: HIA
Plasmodium berghei [5] = experiment: Antimalarial activity against Plasmodium berghei NK65 infected in Swiss mouse assessed as inhibition of parasitemia at 25 mg/kg, ip administered 2 hrs postinfection daily for 4 days measured on day 5; format: functional; details: route intraperitoneal
In short: (§1)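 Swiss male mice (20 ± 2 g) were infected on day 0 with 10⁷ parasitized cells, in groups of five. Dosing was i.p. at 50 or 25 mg/kg/day from day 0 (2 h post-infection) to day 3. Parasitemia on day 4 was counted from Giemsa-stained tail thin smears (≥9000 RBC, 1000×). Results were compared with untreated and CQ 5 mg/kg/day controls, and % inhibition was calculated relative to untreated parasitemia.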

Plasmodium berghei [6] = experiment: Antimalarial activity against Plasmodium berghei NK65 infected in Swiss mouse assessed as inhibition of parasitemia at 50 mg/kg, ip administered 2 hrs postinfection daily for 4 days measured on day 5; format: functional; details: route intraperitoneal; in short: as §1
[7] = Cytotoxicity against african green monkey CV1 cells; format: cell-based, CV-1; details: chlorocebus aethiops

Row | Structure (SMILES) | IC50 (Plasmodium falciparum [1]) | Ratio IC50 (Plasmodium falciparum [2]) | fraction unbound [3] | Activity (Mus musculus) | Fa [4] | inhibition in vivo at 25 mg/kg (Plasmodium berghei [5]) | inhibition in vivo at 50 mg/kg (Plasmodium berghei [6]) | CC50 [7]
1 | COc1ccccc1CC1(O)c2ccccc2C2=NCCN21 (stereo unspecified) | > 35 µM | <1 |  |  |  |  |  | 
2 | COc1cccc(CC2(O)c3ccccc3C3=NCCN32)c1 (stereo unspecified) | 8.36 µM | <1 |  |  |  |  |  | 
3 | Oc1ccc(CC2(O)c3ccccc3C3=NCCN32)cc1 (stereo unspecified) | > 35 µM | <1 |  |  |  |  |  | 
4 | OC1(Cc2ccc(F)cc2F)c2ccccc2C2=NCCN21 (stereo unspecified) | 33.3 µM | <1 |  |  |  |  |  | 
5 | OC1(Cc2cc(F)cc(F)c2)c2ccccc2C2=NCCN21 (stereo unspecified) | > 35 µM | <1 |  |  |  |  |  | 
6 | Oc1ccc(CC2(O)c3ccccc3C3=NCCN32)cc1Cl (stereo unspecified) | > 35 µM | <1 |  |  |  |  |  | 
7 | OC1(Cc2cccs2)c2ccccc2C2=NCCN21 (stereo unspecified) | 19.6 µM | <1 |  |  |  |  |  | 
8 | OC1(Cc2ccsc2)c2ccccc2C2=NCCN21 (stereo unspecified) | 6.6 µM | <1 |  |  |  |  |  | 
9 | Cn1c(CC2(O)c3ccccc3C3=NCCN32)cc2ccccc21 (stereo unspecified) | 13.5 µM | <1 |  |  |  |  |  | 
10 | CSc1ccc(CC2(O)c3ccccc3-c3nc4ccccc4n32)cc1 (stereo unspecified) | > 27 µM | <1 |  |  |  |  |  | 
11 | CSc1ccc(CC2(O)c3ccccc3-c3nc4cc(C)ccc4n32)cc1 (stereo unspecified) | 15.6 µM | <1 |  |  |  |  |  | 
12 | OC1(Cc2ccc3ccccc3c2)c2ccccc2-c2nc3ccccc3n21 (stereo unspecified) | > 30 µM | <1 |  |  |  |  |  | 
13 | OC1(Cc2ccc3ccccc3c2)c2ccccc2C2=NCCN21 (stereo unspecified) | 0.06 µM | 16.7 | > 0.1 | Toxic | > 95% | 87% |  | 
14 | OC1(Cc2ccccc2Cl)c2ccccc2C2=NCCN21 (stereo unspecified) | 15.2 µM | <1 |  |  |  |  |  | 
15 | CSc1ccc(CC2(O)c3ccccc3C3=NCCN32)cc1 (stereo unspecified) | 0.06 µM | 16.7 | > 0.1 |  | > 95% |  | 84% | > 24 µM
16 | OC1(Cc2ccc(Cl)c(Cl)c2)c2ccccc2C2=NCCN21 (stereo unspecified) | 0.3 µM | 3.3 | > 0.1 | Toxic | > 95% | 19% |  | 
17 | OC1(Cc2ccc(F)cc2)c2ccccc2C2=NCCN21 (stereo unspecified) | 4.2 µM | <1 |  |  |  |  |  | 
18 | OC1(Cc2ccc(Cl)cc2)c2ccccc2C2=NCCN21 (stereo unspecified) |  | 8.3 | > 0.1 |  | > 95% |  | 7% | > 16 µM
19 | OC1(Cc2ccc(Cl)cc2Cl)c2ccccc2C2=NCCN21 (stereo unspecified) | 8.8 µM | <1 |  |  |  |  |  | 
20 | OC1(Cc2cccc3ccccc23)c2ccccc2C2=NCCN21 (stereo unspecified) | 16.3 µM | <1 |  |  |  |  |  | > 15 µM
21 | COc1ccc(CC2(O)c3ccccc3C3=NCCN32)cc1 (stereo unspecified) | 0.24 µM | 4.2 | > 0.1 |  | > 95% |  | 23% | 
22 | COc1ccc(CC2(O)c3ccccc3C3=NCCN32)cc1OC (stereo unspecified) | 27.6 µM | <1 |  |  |  |  |  | > 30 µM
23 | OC1(Cc2ccc3c(c2)OCO3)c2ccccc2C2=NCCN21 (stereo unspecified) | 2.2 µM | <1 | > 0.1 |  | > 95% |  | 53% | > 32 µM
24 | OC1(Cc2ccccc2)c2ccccc2C2=NCCN21 (stereo unspecified) | 37.8 µM | <1 |  |  |  |  |  | 
25 | COc1cc(CC2(O)c3ccccc3C3=NCCN32)cc(OC)c1OC (stereo unspecified) | 1.49 µM | <1 | > 0.1 |  | > 95% |  | < 5% | 
26 | CSc1ccc(C=C2c3ccccc3C(=O)N2c2cc(Cl)ccc2N)cc1 (mixture of isomers) | 13.9 µM | <1 |  |  |  |  |  | 
27 | Nc1ccc(Cl)cc1N1C(=O)c2ccccc2C1=Cc1ccc2ccccc2c1 (mixture of isomers) | 10 µM | <1 |  |  |  |  |  | 
